Results of several laboratories.
Protocols differ between the studies behind these lines.
Target: MAP kinase-interacting serine/threonine-protein kinase 1 (MKNK1, Homo sapiens, UniProt Q9BUB5)

Compound	observed	action	method	tested at	endpoint	result
COc1ncccc1-c1cnn2ccc(N3CCN(C(=O)OC(C)C)CC3)nc12	binding		competition with immobilised ligand	1 µM	remaining binding	100%
O=c1[nH]c2ccccc2n1C1CCN(Cc2ccc(-c3[nH]c4cc5ncnc5cc4nc3-c3ccccc3)cc2)CC1	cell-free assay			0.5 µM	remaining signal	104%
Nc1ncc(-c2nc(N3CCOCC3)nc(N3CCOCC3)n2)c(C(F)F)n1	binding		competition with immobilised ligand	10 µM	remaining binding	45%
Cc1nn(C)cc1-c1nc2c(N3CCN(Cc4ccc(Cl)cc4)CC3)c(Cl)cnc2[nH]1	binding		competition with immobilised ligand	1 µM	remaining binding	100%
N#CC1(c2ccccn2)CCN(Cc2cc(C(=O)O)c(=O)n3ccccc23)CC1	cell-free assay		competition with immobilised ligand	1 µM	remaining binding	85%
COc1cc(Nc2ncc(F)c(Nc3ccc4c(n3)NC(=O)C(C)(C)O4)n2)cc(OC)c1OC	binding		competition with immobilised ligand	10 µM	inhibition	9%
CC(C)(C)c1cc(C=C(C#N)C#N)cc(Br)c1O	enzyme activity	inhibitor		0.5 µM	remaining activity	95.9%
Cn1cncc1[C@](O)(COc1ccc(C#N)cc1-c1ccc(OC(F)(F)F)cc1)c1ccc(C#N)cc1	cell-free assay		competition with immobilised ligand	1 µM	remaining binding	68%
